T cruzi inh: T. cruzi replication inhibition. inhibition, % (no concentration beside the values). actives 1.4% (n = 300,000). T. cruzi beta-gal in NIH3T3, luminescence, 90 h;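 active means mean inhibition across valid replicates above about 55%, limit read from the data; inconclusive means mean below that limit but half or more replicates reach it; inactive means mean below it, under half of replicates reach it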;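 further: signal also drops with host cell toxicity which is not excluded here; 0% = plate median of DMSO wells and 100% = zero luminescence signal; higher percent means less beta-gal luminescence so fewer parasites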
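Assay system: NIH/3T3 host cells with β-galactosidase reporter T. cruzi; input: 5,000 host fibroblasts per well; compound: single 50 nL compound addition per well in DMSO; timing: ≥90 h infection period, 3 h prior cell attachment; measured by: GalScreen β-gal luminescence, detergent lysis, 60 min; evaluation: percent inhibition of parasite-derived β-gal signal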
Efflux pump inh: blocks antifungal efflux pumps in multiplex yeast assay; S. cerevisiae Candida pump triplex, Nile Red efflux; inhibition, % at 10 µM; actives 0.44% (n = 330,000);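 active means plate passing quality check with inhibition over a set limit, or well fluorescence over plate mean plus 4 SD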;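 further: Nile Red retained in pooled yeast measured as flow cytometry median fluorescence; 0% = buffer negative control and 100% = Enniatin B positive control; higher means more Nile Red kept so more efflux inhibition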
PolyA inh: inhibitors of polyadenylation in S. cerevisiae; S. cerevisiae SKY197-pL101 polyadenylation reporter, beta-gal luminescence; efflux-impaired pdr1/pdr3 knockout yeast; score 100 = 6 SD above DMSO; actives 0.02% (n = 300,000); activity score, % at 12 µM;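 active means lowest replicate activity score at least 50, where 100 means six control SD above control mean; inconclusive means lowest score under 50 but half or more replicates reach 50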;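 further: yeast exposed to compound for 9 h at 30 °C; higher score means more reporter readthrough which indicates perturbed polyadenylation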
AI-2 QS mod: modulates the Vibrio harveyi AI-2 quorum sensing system; Vibrio harveyi JMH597 AI-2 luminescence/OD600 ratio, 9 h; hits give low values; strain lacks LuxN and CqsS sensors; 0 = neutral-control median; actives 0.4% (n = 300,000); activity change, % at 7.5 µM; in the data active means activity change below about -75%, passing the limit was not always enough; inconclusive means no clear call, values can overlap the other calls;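 further: luminescence divided by OD600 gain over 9 h not by final OD600 alone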
HDAC3 inh: inhibitors of human histone deacetylase 3. O15379. recombinant HDAC3, fluorogenic peptide/trypsin coupled, fluorescence. inhibition, % at 8.3 µM. actives 0.15% (n = 320,000). AID 2718; in the data active means inhibition above about 26%, passing the limit was not always enough; inconclusive means no clear call, values can overlap the other calls
Target sequence (O15379 whole entry, looked up): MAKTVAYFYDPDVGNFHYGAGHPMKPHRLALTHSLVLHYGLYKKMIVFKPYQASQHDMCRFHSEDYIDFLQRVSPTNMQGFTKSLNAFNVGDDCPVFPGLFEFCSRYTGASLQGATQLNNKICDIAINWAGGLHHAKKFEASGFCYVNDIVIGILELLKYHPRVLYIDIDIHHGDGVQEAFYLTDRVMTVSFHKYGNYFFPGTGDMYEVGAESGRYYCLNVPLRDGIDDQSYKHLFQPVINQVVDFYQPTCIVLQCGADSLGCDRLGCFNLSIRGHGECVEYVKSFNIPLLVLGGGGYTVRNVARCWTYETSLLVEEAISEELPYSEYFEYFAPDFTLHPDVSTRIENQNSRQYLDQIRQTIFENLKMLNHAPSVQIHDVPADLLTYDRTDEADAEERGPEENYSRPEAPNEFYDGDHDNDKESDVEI
An asterisk follows results filed as active. An excerpt weighted towards active compounds, which were near 2.2% of everything screened.

`O=[N+]([O-])c1ccc(/C=N/Nc2nc(N3CCCCC3)nc(N3CCCCC3)n2)cc1` gave T cruzi inh 9, Efflux pump inh 0, PolyA inh -10, AI-2 QS mod 2 and HDAC3 inh 0.
`Clc1ccc(-c2csc(N/N=C/c3ccco3)n2)cc1` gave T cruzi inh 33, Efflux pump inh 0, PolyA inh -3, AI-2 QS mod 4 and HDAC3 inh 15.
`Clc1ccccc1-c1ncc2ccccn12` gave T cruzi inh 57*, Efflux pump inh 0, PolyA inh -20, AI-2 QS mod -3 and HDAC3 inh -7.
`Cc1ccc(-n2c(=O)[nH]c3c(C(N)=O)nc(CC(C)C)nc32)cc1` gave T cruzi inh 0, Efflux pump inh 0, PolyA inh -3, AI-2 QS mod 13 and HDAC3 inh -5.
For COc1ccc(Br)cc1C(=O)Nc1ccccc1N1CCN(C(=O)c2ccccc2)CC1 the results were T cruzi inh 59*, Efflux pump inh 0, PolyA inh 10, AI-2 QS mod 55 and HDAC3 inh -2.
For CCN(CC)S(=O)(=O)c1cccc(NC(=O)CSc2nnc(N)s2)c1 the results were T cruzi inh 5, Efflux pump inh 0, PolyA inh 18, AI-2 QS mod 15 and HDAC3 inh -13.
Screening Cc1c(Br)c([N+](=O)[O-])nn1CCCC(=O)NC(C)c1ccccc1 (stereo not drawn) returned T cruzi inh 21, Efflux pump inh 0, PolyA inh 7, AI-2 QS mod 8 and HDAC3 inh 1.
`CCN(CC)c1ccc(-c2sc(Nc3ccccc3)n[n+]2-c2ccc(F)cc2)cc1` gave T cruzi inh 29, Efflux pump inh 1, PolyA inh 11, AI-2 QS mod 8 and HDAC3 inh 16.
Screening CCc1ccc(Nc2n[n+](-c3ccccc3)c(-c3ccc(OCc4ccccc4)cc3)s2)cc1 returned T cruzi inh 55*, Efflux pump inh 0, PolyA inh 18, AI-2 QS mod 2 and HDAC3 inh 5.
For CC(C)C[C@H]1CNC(=O)C(=O)N1C[C@H](C)NC(=O)Cc1ccccc1 the results were T cruzi inh -5, Efflux pump inh 0, PolyA inh 5, AI-2 QS mod 12 and HDAC3 inh -1.
For COc1ccccc1NC(=O)C(=O)N/N=C/c1ccc([N+](=O)[O-])s1 the results were T cruzi inh 62*, PolyA inh 12 and AI-2 QS mod 32.
COc1ccc2ccccc2c1-c1sc(Nc2ccccc2)n[n+]1-c1ccc(F)cc1 was read as T cruzi inh 61*, Efflux pump inh 0, PolyA inh 13, AI-2 QS mod 39 and HDAC3 inh 2.
Screening Cc1ccc(-c2nn(-c3ccccc3)cc2CC(=S)N2CCOCC2)cc1 returned T cruzi inh 21, Efflux pump inh 0, PolyA inh -9, AI-2 QS mod 5 and HDAC3 inh -5.
COc1ccc(N(CCN2C(=O)c3ccccc3C2=O)C(=O)c2cccc([N+](=O)[O-])c2)cc1 was read as T cruzi inh -22, Efflux pump inh 0, PolyA inh -9, AI-2 QS mod 16 and HDAC3 inh 0.
`Cc1ccc(S(=O)(=O)OCCC2=CC(=O)CCN2Cc2ccccc2)cc1` gave Efflux pump inh 0 and HDAC3 inh -3.
Screening Cc1ccc([C@@H]2CC=C(C(=O)O)[C@H](c3ccccc3)N2S(=O)(=O)c2ccccc2C)cc1 returned Efflux pump inh 0.
`COc1ccc(CCNC(=O)C2CCCN(Cc3nc(-c4ccccc4C)oc3C)C2)cc1OC` (stereo not drawn) gave T cruzi inh 46, Efflux pump inh 0, PolyA inh 2, AI-2 QS mod 22 and HDAC3 inh 1.
For COc1ccc(NC(=O)c2cc(-c3cccnc3)nc3c(C)c(C)ccc23)c(OC)c1 the results were T cruzi inh 56*, Efflux pump inh 0, PolyA inh -7, AI-2 QS mod 0 and HDAC3 inh 0.
`O=[N+]([O-])c1ccc(OCCN2CCNCC2)cc1` gave T cruzi inh 58*, Efflux pump inh 0, PolyA inh 9, AI-2 QS mod 13 and HDAC3 inh 4.
For CN(CC1CCCN(CCc2cccc(C(F)(F)F)c2)C1)C(=O)c1ccco1 (stereo not drawn) the results were T cruzi inh 60*, Efflux pump inh 0, PolyA inh -6, AI-2 QS mod -10 and HDAC3 inh 5.
CN(C(=O)c1ccco1)c1nc(-c2ccc(F)cc2)cs1 was read as T cruzi inh -7, Efflux pump inh 0, PolyA inh -16 and HDAC3 inh 1.
`O=C(CCN1CCN(c2ccccc2)CC1)N/N=C/c1ccc(O)c(O)c1O` gave T cruzi inh -6, PolyA inh 24 and AI-2 QS mod 49.
For COc1cccc(-n2c(SCC(=O)Nc3sc4c(c3C(N)=O)CCC4)nc3ccccc3c2=O)c1 the results were T cruzi inh 59*, Efflux pump inh 0, PolyA inh -11, AI-2 QS mod 6 and HDAC3 inh -2.
Screening N=C1SC(c2ccccc2)C(=O)N1c1ncc(Cc2ccccc2Cl)s1 (stereo not drawn) returned T cruzi inh -1, Efflux pump inh 0, PolyA inh 3, AI-2 QS mod 16 and HDAC3 inh 6.
For Cc1cc(Cl)c(OCCOCCN2CCCC(C)C2)c(Br)c1 (stereo not drawn) the results were T cruzi inh 73*, Efflux pump inh 0, PolyA inh -17, AI-2 QS mod 24 and HDAC3 inh -12.
`Oc1ccc(/C=N/Nc2nccnc2Cl)c(O)c1` gave T cruzi inh 59*, Efflux pump inh 0, PolyA inh 13, AI-2 QS mod 29 and HDAC3 inh 9.
For COc1cc(C(=O)OCC(=O)NCCN2C(=O)CSC2=O)ccc1OCc1c(C)noc1C the results were T cruzi inh -2, Efflux pump inh 0, PolyA inh -2 and AI-2 QS mod 16.
For COC(=O)[C@@H]1C[C@@]2(O)[C@@H](O)[C@@H](O)[C@@H](O)C[C@H]2N1Cc1cc(OC)cc(OC)c1 the results were T cruzi inh -7, Efflux pump inh 0, PolyA inh 6, AI-2 QS mod -1 and HDAC3 inh 1.
Screening COc1ccccc1C(NC(C)=O)c1cc(Cl)c2cccnc2c1O (stereo not drawn) returned T cruzi inh 61*, Efflux pump inh 0, PolyA inh -5, AI-2 QS mod -1 and HDAC3 inh 7.
`O=C(CN1CCN(C(=O)c2c(F)cccc2F)CC1)Nc1ccccc1C(F)(F)F` gave T cruzi inh -4, Efflux pump inh 0, PolyA inh 1, AI-2 QS mod 24 and HDAC3 inh 10.
Screening O=C(NCCc1ccccc1F)C1CCCN1S(=O)(=O)c1ccc2ccccc2c1 (stereo not drawn) returned T cruzi inh 75*, Efflux pump inh 0, PolyA inh -16, AI-2 QS mod 38 and HDAC3 inh 3.
`O=C(COC(=O)c1n[nH]c2ccccc12)c1cccc(Br)c1` gave T cruzi inh -6, Efflux pump inh 0, PolyA inh 0, AI-2 QS mod -92* and HDAC3 inh 6.

Assay outcomes (PubChem BioAssay)
